Like-named read-outs stand apart in the source and are kept apart here.
What was measured:
B6C3F1 mice [1] = settings: dermal exposure; Supplemental Table 8; ref Weatherly et al., 2021; cited from earlier work
skin [2] = assay: Irritation at the site of dermal application; format: in vivo, B6C3F1 mice; settings: 0.5%, 28 days
ear pinna [3] = assay: Skin; format: in vivo, B6C3F1 mice; settings: 0.5%, dermal, 28 days
Summary of the method: (§1)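 Dosing was daily topical to both dorsal ears (25 μl/ear, acetone vehicle) in female B6C3F1 mice. Liver caudate lobe or half ear pinna was stored in RNAlater and homogenized in RLT buffer. RNA was isolated on RNeasy columns with DNase, and 1–2 μg was reverse-transcribed. TaqMan real-time PCR was read as 2−ΔΔCT vs vehicle, normalized to β-actin. Statistics: ANOVA/Dunnett's, or Kruskal-Wallis/Dunn's for unequal variance.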

[4] = ref ATSDR, 2021; cited from earlier work
skin [5] = settings: concentrations up to 2%; ref Shane et al., 2020; cited from earlier work
B6C3F1 mice [6] = assay: Serum chemistries after 28-day dermal exposure; format: in vivo; settings: 28 days
Summary of the method: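 Female B6C3F1 mice received daily dorsal ear application (25 μl/ear, acetone vehicle). About 24 h after the last dose, blood was taken by cardiac puncture. Serum was separated by centrifugation and stored at −20 °C. ALKP, BUN, glucose and cholesterol were read on a Catalyst DX analyzer. Data are mean ± SE of 4–5 mice, ANOVA with Dunnett's; ALKP was also tested by linear regression (p < 0.05).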

ear pinna [7] = assay: Skin; format: in vivo, B6C3F1 mice; settings: 0.5%, dermal, 28 days; remark: listed apart in the source
Summary of the method: (§2)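 Female B6C3F1 mice (5/group) received 25 μl/ear daily to the dorsal ears in acetone. About 24 h after the last dose, tissues went into RPMI: both auricular dLNs, half spleen and one ear pinna. Single-cell suspensions were acquired on an LSR II, with populations gated per supplemental strategy and FMO gating controls. Results are mean ± SE, n=5, by one-way ANOVA.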

kidney, spleen = assay: Kidney and spleen histopathology after 28-day dermal exposure; format: in vivo, B6C3F1 mice; settings: 0.5%, 28 days
Summary of the method: (§3)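 Female B6C3F1 mice (5/group) received 25 μl/ear on the dorsal ear surfaces daily, with acetone as vehicle. Tissues were formalin-fixed about 24 h after the last dose: liver remainder, half spleen, right kidney and half ear pinna. Sections were paraffin-embedded, cut at 5 μm and stained with H&E. A veterinary pathologist read them per STP guideline and graded 1 (minimal) to 5 (severe) by extent.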

[8] = PFAS concentration in pooled urine; format: in vivo, B6C3F1 mice; settings: B6C3F1, mouse, urine, topical, 0.5 % w/v
Summary of the method: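 Urine was caught in a weigh boat as it was excreted during CO2 euthanasia, about 24 h after the final daily ear dose (25 μl/ear, acetone vehicle; female B6C3F1 mice). The 5 mice per group were pooled, with variable volume. Samples underwent solid-phase extraction and LC/MS/MS, as linear isomer for short-chain analytes and linear plus branched for the comparator. Each group gave a single value without statistics.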

[9] = test system: auricular draining lymph nodes (dLNs); assay: Draining lymph node phenotyping by flow cytometry after 28-day dermal exposure; format: in vivo, B6C3F1 mice; settings: 0.5%, 28 days
Summary of the method: as §2

liver = assay: Liver histopathology after 28-day dermal exposure; format: in vivo, B6C3F1 mice; settings: 0.5%, 28 days
Summary of the method: as §3

spleen = assay: Spleen phenotyping by flow cytometry after 28-day dermal exposure; format: in vivo, B6C3F1 mice; settings: 0.5%, 28 days
Summary of the method: as §2

[10] = PFAS concentration in serum; format: in vivo, B6C3F1 mice; settings: 0.5%, dermal, 28 days
Summary of the method: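 Serum came by cardiac puncture about 24 h after the final daily ear dose (25 μl/ear, acetone vehicle; female B6C3F1 mice). Samples underwent solid-phase extraction and LC/MS/MS. Short-chain analytes were quantified as linear isomer only; the legacy comparator was quantified as linear plus branched. Data are mean ± SE of 4–5 mice, one-way ANOVA with Dunnett's vs vehicle.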

liver (caudate) = assay: Liver gene expression; format: in vivo, B6C3F1 mice; settings: 0.5%, dermal, 28 days
Summary of the method: as §1

B6C3F1 mice [11] = assay: Organ weights and body weight after 28-day dermal exposure; format: in vivo; settings: 0.5%, 28 days

For O=C(O)C(F)(F)C(F)(F)C(F)(F)F [PFBA, heptafluorobutyric acid], the serum cholesterol (B6C3F1 mice [1]) is listed as “elevated cholesterol” and the serum glucose levels (B6C3F1 mice [1]) is listed as “increase in glucose levels”.
For O=C(O)C(F)(F)C(F)(F)C(F)(F)C(F)(F)C(F)(F)C(F)(F)C(F)(F)F [PFOA, perfluorooctanoic acid, reference compound], the “irritation at the site of application” value (skin [2]) was “no irritation”, the “skin Flg gene expression” value (ear pinna [3]) was “increased” and the “skin Pparγ gene expression” value (ear pinna [3]) was “significant decrease”. The “skin Pparδ gene expression” value (ear pinna [3]) was “slight significant increase”, the “skin Serpine1 gene expression” value (ear pinna [3]) was “significant increase” and the half-life in humans [4] was 2.1–10.1 years. For the same compound, the “signs of skin irritation” value (skin [5]) was “did not show any signs of irritation”, the “serum ALKP, increase” value (B6C3F1 mice [6]; 0.5%) was 112% and the “serum BUN” value (B6C3F1 mice [6]; 0.5%) was “No change”. For the same compound, the serum cholesterol (B6C3F1 mice [6]; 0.5%) was “No change”, the “serum glucose, decrease” value (B6C3F1 mice [6]; 0.5%) was 44% and the “serum alanine aminotransferase (ALT)” value (B6C3F1 mice [6]; any concentration, data not shown) was “No change”. For the same compound, the “skin CD11b + F4/80+ DCs, frequency and cell number” value (ear pinna [7]) was “significantly decreased”, the “skin CD11b− F4/80 DCs, frequency and cell number” value (ear pinna [7]) was “significantly decreased” and the “skin CD11b− F/480+ DCs, frequency and cell number” value (ear pinna [7]) was “significantly decreased”. For the same compound, the “skin CD45^+ cells, frequency and cell number” value (ear pinna [7]) was “significantly decreased”, the “skin eosinophils, frequency and cell number” value (ear pinna [7]) was “significantly decreased” and the “skin total DCs, frequency and cell number” value (ear pinna [7]) was “significantly decreased”. For the same compound, the “spleen decreased lymphocyte cellularity, mild (incidence)” value (kidney, spleen) was 2/5, the concentration at 24 h [8] was 260 µg/mL and the “dLN B-cells” value [9] was “no B-cell changes”. The “dLN CD4^+ T-cells, cell number and frequency” value [9] was “decreased”, the “dLN MHCII MFI on B-cells” value [9] was “decrease” and the “dLN eosinophil cell number” value [9] was “decrease”. For the same compound, the “total dLN cellularity” value [9] was “neither PFOA (Supplemental Table 3) nor PFBA (Supplemental Table 9) induced changes”, the “liver hepatocellular hypertrophy (diffuse), marked (incidence)” value (liver) was 5/5 and the “spleen MFI of MHCII on B-cells” value (spleen) was “decrease”. For the same compound, the “spleen MFI of MHCII on DCs” value (spleen) was “decrease”, the “spleen frequency of CD4^+ T-cells” value (spleen) was “increase” and the “spleen frequency of CD8^+ T-cells” value (spleen) was “increase”. The “spleen frequency of CD11b + Ly6C + cells” value (spleen) was “decrease”, the “spleen frequency of CD11b + Ly6C− cells” value (spleen) was “decrease” and the “spleen frequency of CD11b + cells” value (spleen) was “decrease”. For the same compound, the “spleen frequency of NK cells” value (spleen) was “decrease”, the “spleen frequency of neutrophils” value (spleen) was “increase” and the “spleen number of B-cells” value (spleen) was “significant decrease”. The “spleen number of CD4^+ T-cells” value (spleen) was “significant decrease”, the “spleen number of CD11b + Ly6C + cells” value (spleen) was “significant decrease” and the “spleen number of CD11b + Ly6C− cells” value (spleen) was “significant decrease”. The “spleen number of CD11b + cells” value (spleen) was “significant decrease”, the “spleen number of NK cells” value (spleen) was “significant decrease” and the “spleen number of eosinophils” value (spleen) was “significant decrease”. For the same compound, the “spleen number of total DCs” value (spleen) was “significant decrease”, the “spleen total cell number” value (spleen) was “significant decrease” and the “PFAS serum concentration vs vehicle” value [10] was “significant increase”. The “liver Cd36 gene expression, increase” value (liver (caudate)) was 12.2 fold, the “liver Ehhadh gene expression, increase” value (liver (caudate)) was 57.7 fold and the “liver Lpl gene expression, increase” value (liver (caudate)) was 13.1 fold. The “liver Pparδ gene expression” value (liver (caudate)) was “decrease”, the “liver Serpine1 gene expression, increase” value (liver (caudate)) was 10.5 fold and the body weight (B6C3F1 mice [11]) was “significant decrease”. For the same compound, the “kidney weight (% body weight), increase” value (B6C3F1 mice [11]) was 8%, the “liver weight (% body weight), increase” value (B6C3F1 mice [11]) was 120% and the “spleen weight (% body weight), decrease” value (B6C3F1 mice [11]) was 41%. The “thymus weight (% body weight), decrease” value (B6C3F1 mice [11]) was 71%.
